# In publication PMC7903221 (Bioorganic & medicinal chemistry, 2020):
# Key:
# NCI-H460 [1] = assay: NCI-60 five-dose assay, NCI-H460; type: cell-based, human; conditions: 48 hours, total growth inhibition
# NCI-H322M = assay: NCI-60 five-dose assay, NCI-H322M; type: cell-based, human; conditions: 48 hours, total growth inhibition
# A549/ATCC = assay: NCI-60 five-dose assay, A549/ATCC; type: cell-based; conditions: 48 hours, total growth inhibition
# HOP-62 = assay: NCI-60 five-dose assay, HOP-62; type: cell-based, human; conditions: 48 hours, total growth inhibition
# NSCLC cell lines = assay: NCI-60 five-dose assay, ranges over NSCLC cell lines; type: cell-based; conditions: Homo sapiens; for GI50: read-out: GI50 values, range over NSCLC cell lines; for CC50: read-out: LC50 values, range over NSCLC cell lines
# nine NSCLC cell lines = assay: NCI-60 one-dose assay, average over nine NSCLC cell lines; type: cell-based; conditions: Homo sapiens, 48 h, read-out: Growth % Average
# Procedure, shortened: (§1)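 NCI DTP single-dose screen. Cells were seeded at a density tied to doubling rate and incubated 24 h, then exposed to test compound at 10 μM for 48 h. Growth percentage is relative to the starting cell population: positive means net growth, negative means cell loss. It is given per NSCLC line or as the mean across the nine NSCLC lines.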
# [2] = test system: NSCLC cell lines (NCI-H460, NCI-H1975, HCC827, and A549); assay: MTT assay, panel of four NSCLC cell lines; type: cell-based, human
# Procedure, shortened: (§2)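 Human NSCLC lines were kept in RPMI 1640 with 10% FBS at 37 °C, 5% CO2, passaged every 2–3 days. Cells were seeded at 5,000–7,000/well depending on line and left 24 h. Test compound in DMSO/water (1 mM stock) was added at final 1, 4, 16 and 32 μM in medium, 6 replicates, for 72 h. MTT was applied for 3–4 h, then medium was replaced by DMSO for 15 min and OD read at 540 nm. IC50 is growth inhibition of 50% versus untreated cells.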
# NCI-H522 [3] = assay: NCI-60 five-dose assay, NCI-H522; type: cell-based, human; conditions: 48 hours, total growth inhibition
# NCI-H460 [4] = assay: NCI-60 one-dose assay, NCI-H460; type: cell-based; conditions: Homo sapiens, NCI-H460, 48 h, read-out: Growth % NCI-H460
# Procedure, shortened: as §1
# EKVX = assay: NCI-60 five-dose assay, EKVX; type: cell-based, human; conditions: 48 hours, total growth inhibition
# NCI-H23 = assay: NCI-60 five-dose assay, NCI-H23; type: cell-based, human; conditions: 48 hours, total growth inhibition
# HOP-92 = assay: NCI-60 five-dose assay, HOP-92; type: cell-based, human; conditions: 48 hours, total growth inhibition
# NCI-H226 = assay: NCI-60 five-dose assay, NCI-H226; type: cell-based, human; conditions: 48 hours, total growth inhibition
# C57BL/6 mice = assay: Preliminary in vivo toxicity study; conditions: 20 mg/kg IP on days 0, 7, 14 and 29
# NCI-H522 [5] = assay: NCI-60 one-dose assay, NCI-H522; type: cell-based; conditions: Homo sapiens, NCI-H522, 48 h, read-out: Growth % NCI-H522
# Procedure, shortened: as §1
# A549 = assay: MTT assay, A549; type: cell-based, human; conditions: read-out: IC50 Value A549, 72 hours
# Procedure, shortened: as §2
# HCC827 = assay: MTT assay, HCC827; type: cell-based, human; conditions: read-out: IC50 Value HCC827, 72 hours
# Procedure, shortened: as §2
# NCI-H1975 = assay: MTT assay, NCI-H1975; type: cell-based, human; conditions: read-out: IC50 Value NCI-H1975, 72 hours
# Procedure, shortened: as §2
# NCI-H460 [6] = assay: MTT assay, NCI-H460; type: cell-based, human; conditions: read-out: IC50 Value NCI-H460, 72 hours
# Procedure, shortened: as §2
structure (smiles),measurement,setting,value
"[Br-].[Br-].c1ccc2cc(Cn3cc[n+](CCCCCCCCCCCCn4cc[n+](Cc5ccc6ccccc6c5)c4)c3)ccc2c1 [Compound 12, 1-(naphthalen-2-ylmethyl)-3-(12-(3-(naphthalen-2-ylmethyl)-imidazolium-1-yl)dodecyl)-imidazolium bromide]",TGI NCI-H460,NCI-H460 [1],2.96 µM
same,TGI NCI-H322M,NCI-H322M,3.90 µM
same,TGI A549/ATCC,A549/ATCC,3.57 µM
same,TGI HOP-62,HOP-62,2.65 µM
same,GI50,NSCLC cell lines,0.47 to 0.984 µM
same,CC50,NSCLC cell lines,7.29 to 14.6 µM
same,activity at 10 µM,nine NSCLC cell lines,-60.9%
same,IC50,"[2]; Homo sapiens, 72 h, read-out: IC50 values for three of the four cell lines",< 1 µM
same,TGI NCI-H522,NCI-H522 [3],1.25 µM
same,activity at 10 µM,NCI-H460 [4],-69.9%
same,TGI EKVX,EKVX,4.20 µM
same,TGI NCI-H23,NCI-H23,2.40 µM
same,TGI HOP-92,HOP-92,1.40 µM
same,TGI NCI-H226,NCI-H226,5.52 µM
"[Br-].[Br-].c1ccc2cc(Cn3cc[n+](CCCCCCCCCCn4cc[n+](Cc5ccc6ccccc6c5)c4)c3)ccc2c1 [Compound 10, 1-(naphthalen-2-ylmethyl)-3-(10-(3-(naphthalen-2-ylmethyl)-imidazolium-1-yl)decyl)-imidazolium bromide]",tolerability,C57BL/6 mice,well tolerated
same,TGI A549/ATCC,A549/ATCC,13.3 µM
same,TGI HOP-62,HOP-62,7.24 µM
same,GI50,NSCLC cell lines,0.396 to 3.55 µM
same,CC50,NSCLC cell lines,15.2 to 58.4 µM
same,activity at 10 µM,nine NSCLC cell lines,2.47%
same,activity at 10 µM,NCI-H522 [5],-72.3%
same,TGI NCI-H522,NCI-H522 [3],1.94 µM
same,TGI EKVX,EKVX,9.07 µM
same,TGI NCI-H23,NCI-H23,3.35 µM
same,TGI HOP-92,HOP-92,2.96 µM
"c1ccc2cc(Cn3cc[n+](CCn4cc[n+](Cc5ccc6ccccc6c5)c4)c3)ccc2c1 [Compound 2, 1-(naphthalen-2-ylmethyl)-3-(2-(3-(naphthalen-2-ylmethyl)-imidazolium-1-yl)ethyl)-imidazolium bromide]",activity at 10 µM,nine NSCLC cell lines,80.9%
"c1ccc2cc(Cn3cc[n+](CCCCCCCn4cc[n+](Cc5ccc6ccccc6c5)c4)c3)ccc2c1 [Compound 7, 1-(naphthalen-2-ylmethyl)-3-(7-(3-(naphthalen-2-ylmethyl)-imidazolium-1-yl)heptyl)-imidazolium bromide]",activity at 10 µM,nine NSCLC cell lines,30%
"c1ccc2cc(Cn3cc[n+](CCCCCCn4cc[n+](Cc5ccc6ccccc6c5)c4)c3)ccc2c1 [Compound 6, 1-(naphthalen-2-ylmethyl)-3-(6-(3-(naphthalen-2-ylmethyl)-imidazolium-1-yl)hexyl)-imidazolium bromide]",activity at 10 µM,nine NSCLC cell lines,47.3%
"c1ccc2cc(Cn3cc[n+](CCCCCn4cc[n+](Cc5ccc6ccccc6c5)c4)c3)ccc2c1 [Compound 5, 1-(naphthalen-2-ylmethyl)-3-(5-(3-(naphthalen-2-ylmethyl)-imidazolium-1-yl)pentyl)-imidazolium bromide]",activity at 10 µM,nine NSCLC cell lines,53.9%
"[Br-].[Br-].c1ccc2cc(Cn3cc[n+](Cn4cc[n+](Cc5ccc6ccccc6c5)c4)c3)ccc2c1 [Compound 1, 1-(naphthalen-2-ylmethyl)-3-((3-(naphthalen-2-ylmethyl)-imidazolium-1-yl)methyl)-imidazolium bromide]",activity at 10 µM,nine NSCLC cell lines,79.5%
same,IC50 values for three of the four cell lines,"[2]; MTT, 72 hours, three of the four cell lines tested",above the testing concentration
"N.N.[Cl][Pt][Cl] [Cisplatin, cisplatin]",IC50,A549,5 µM
same,IC50,HCC827,9 µM
same,IC50,NCI-H1975,3 µM
same,IC50,NCI-H460 [6],6 µM
"c1ccc2cc(Cn3cc[n+](CCCn4cc[n+](Cc5ccc6ccccc6c5)c4)c3)ccc2c1 [Compound 3, 1-(naphthalen-2-ylmethyl)-3-(3-(3-(naphthalen-2-ylmethyl)-imidazolium-1-yl)propyl)-imidazolium bromide]",activity at 10 µM,nine NSCLC cell lines,72.8%
